Test results reported in ChEMBL document CHEMBL4190353, “Synthesis, structure-activity relationships and preliminary mechanism of action of novel water-soluble 4-quinolone-3-carboxamides as antiproliferative agents” (Eur J Med Chem, 2017).

Tests used:
BGC-823 = test: Cytotoxicity against human BGC823 cells assessed as reduction in cell viability incubated for 24 hrs by MTT assay; format: functional, cell-based; settings: BGC-823, 24 h
In short: (§1)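 Cells were kept in McCoy's 5A with 10% fetal bovine serum, streptomycin and 100 units·mL⁻¹ penicillin at 37 °C under 5% CO₂/95% air. Viability was read by MTT optical density. IC50 is the concentration that lowers optical density by 50% relative to untreated cells. Values are means with SD of at least three independent determinations.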

[1] = Solubility in water; format: physicochemical
HCT-116 = test: Cytotoxicity against human HCT116 cells assessed as reduction in cell viability incubated for 24 hrs by MTT assay; format: functional, cell-based; settings: HCT-116, 24 h; in short: as §1
HepG2 = test: Cytotoxicity against human HepG2 cells assessed as reduction in cell viability incubated for 24 hrs by MTT assay; format: functional, cell-based; settings: HepG2, 24 h; in short: as §1
HeLa = test: Cytotoxicity against human HeLa cells assessed as reduction in cell viability incubated for 24 hrs by MTT assay; format: functional, cell-based; in short: as §1
HEp-2 = test: Cytotoxicity against human Hep2 cells assessed as reduction in cell viability incubated for 24 hrs by MTT assay; format: functional, cell-based; settings: HEp-2, 24 h; in short: as §1
PC-3 = test: Cytotoxicity against human PC3 cells assessed as reduction in cell viability incubated for 24 hrs by MTT assay; format: functional, cell-based; settings: PC-3, 24 h; in short: as §1
RKO = test: Cytotoxicity against human RKO cells assessed as reduction in cell viability incubated for 24 hrs by MTT assay; format: functional, cell-based; in short: as §1
MCF7 = test: Cytotoxicity against human MCF7 cells assessed as reduction in cell viability incubated for 24 hrs by MTT assay; format: functional, cell-based; settings: MCF7, 24 h; in short: as §1
HCT-8 = test: Cytotoxicity against human HCT8 cells assessed as reduction in cell viability incubated for 24 hrs by MTT assay; format: functional, cell-based; settings: HCT-8, 24 h; in short: as §1

solubility [1] | Compound | IC50 (BGC-823) | IC50 (HCT-116) | IC50 (HepG2) | IC50 (HeLa) | IC50 (HEp-2) | IC50 (PC-3) | IC50 (RKO) | IC50 (MCF7) | IC50 (HCT-8)
> 10000 µg/mL | CCN(CC)CCCNC(=O)c1cn(C)c2cc(Cl)ccc2c1=O.Cl | 17.8 µM | 9.85 µM | 8.72 µM | 9.5 µM | 4.51 µM | 15.8 µM | 11.2 µM | 10 µM | 22.4 µM
> 10000 µg/mL | CCN(CC)CCNC(=O)c1cn(C)c2cc(Cl)ccc2c1=O.Cl | 27.6 µM | 15.6 µM | 10.2 µM | 28.9 µM | 17.8 µM | 31.6 µM | 24.6 µM | 22.4 µM | 32.6 µM
– | CCOC(=O)c1cn(CCCc2ccccc2)c2cc(Cl)ccc2c1=O | 18.6 µM | 10.8 µM | 15.1 µM | 14.8 µM | 7.63 µM | 16.1 µM | 9.86 µM | 14.1 µM | 17 µM
> 10000 µg/mL | C=CCn1cc(C(=O)NCCN(CC)CC)c(=O)c2ccc(Cl)cc21.Cl | 12 µM | 35.6 µM | 19.1 µM | 38.9 µM | 24 µM | 44.5 µM | 30.1 µM | 47.9 µM | 30.2 µM
– | C=CCn1cc(C(=O)OCC)c(=O)c2ccc(Cl)cc21 | > 50 µM | > 50 µM | 43.8 µM | > 50 µM | > 50 µM | > 50 µM | 48 µM | 49.8 µM | 45.2 µM
> 10000 µg/mL | CCN(CC)CCNC(=O)c1cn(CC)c2cc(Cl)ccc2c1=O.Cl | 12.3 µM | 19.8 µM | 9.52 µM | 13.8 µM | 42.3 µM | 15.9 µM | 23.4 µM | 25.1 µM | 25.1 µM
– | CCOC(=O)c1cn(C)c2cc(Cl)ccc2c1=O | 30.2 µM | > 50 µM | 38 µM | > 50 µM | 25 µM | > 50 µM | > 50 µM | > 50 µM | > 50 µM
– | CCOC(=O)c1cn(CC)c2cc(Cl)ccc2c1=O | 40.7 µM | > 50 µM | 47.9 µM | > 50 µM | > 50 µM | > 50 µM | > 50 µM | > 50 µM | > 50 µM
> 10000 µg/mL | CCN(CC)CCCNC(=O)c1c[nH]c2cc(F)ccc2c1=O.Cl | 46.3 µM | 38.6 µM | > 50 µM | 39.4 µM | 45.1 µM | > 50 µM | 29.8 µM | 36.8 µM | 48.5 µM
> 10000 µg/mL | C=CCn1cc(C(=O)NCCCN(CC)CC)c(=O)c2ccc(Cl)cc21.Cl | 15.1 µM | 18.7 µM | 12.6 µM | 19.1 µM | 14.5 µM | 14.1 µM | 16.3 µM | 35.5 µM | 30 µM
– | Oc1ccnc2cc(Cl)ccc12 | > 50 µM | > 50 µM | > 50 µM | > 50 µM | > 50 µM | > 50 µM | > 50 µM | > 50 µM | > 50 µM
> 10000 µg/mL | CCN(CC)CCCNC(=O)c1c[nH]c2cc(Cl)ccc2c1=O.Cl | 23.4 µM | 23.3 µM | 28.2 µM | 22.4 µM | 25.1 µM | 39.8 µM | 25.2 µM | 22.4 µM | 28.8 µM
– | CCOC(=O)c1cn(Cc2ccccc2)c2cc(Cl)ccc2c1=O | 13.8 µM | 21.3 µM | 22.4 µM | 16.2 µM | 19.1 µM | 27.9 µM | 16.3 µM | 15.8 µM | 27.4 µM
> 10000 µg/mL | CCN(CC)CCCNC(=O)c1c[nH]c2cc(Br)ccc2c1=O.Cl | 44.7 µM | 44.3 µM | 45.7 µM | > 50 µM | 44.7 µM | > 50 µM | 38.7 µM | 21.1 µM | > 50 µM
> 10000 µg/mL | CCN(CC)CCCNC(=O)c1cn(CC)c2cc(Cl)ccc2c1=O.Cl | 11.7 µM | 8.78 µM | 10.5 µM | 15.1 µM | 9.82 µM | 12.6 µM | 10.2 µM | 14.1 µM | 16.9 µM
– | CCCCn1cc(C(=O)OCC)c(=O)c2ccc(Cl)cc21 | 43.6 µM | 39.8 µM | 28.3 µM | > 50 µM | 35.5 µM | 41.7 µM | 45.2 µM | > 50 µM | > 50 µM
> 10000 µg/mL | CCN(CC)CCCNC(=O)c1c[nH]c2cc(OC)ccc2c1=O.Cl | 40.8 µM | 38.9 µM | 47.9 µM | 39.8 µM | 40.8 µM | > 50 µM | 42.5 µM | 34.7 µM | 44.6 µM

Compound | solubility [1] | IC50 (BGC-823) | IC50 (HCT-116) | IC50 (HepG2) | IC50 (HeLa) | IC50 (HEp-2) | IC50 (PC-3) | IC50 (RKO) | IC50 (MCF7) | IC50 (HCT-8)
CCN(CC)CCCNC(=O)c1cn(Cc2ccccc2)c2cc(Cl)ccc2c1=O.Cl | > 10000 µg/mL | 5.21 µM | 8.65 µM | 4.43 µM | 4.9 µM | 4.51 µM | 10.2 µM | 7.89 µM | 4.54 µM | 19.5 µM
CCCCn1cc(C(=O)NCCCN(CC)CC)c(=O)c2ccc(Cl)cc21.Cl | > 10000 µg/mL | 9.12 µM | 7.84 µM | 5.63 µM | 15.4 µM | 11.2 µM | 8.31 µM | 9.65 µM | 12.3 µM | 28.8 µM
CCN(CC)CCNC(=O)c1cn(Cc2ccccc2)c2cc(Cl)ccc2c1=O.Cl | > 10000 µg/mL | 10.2 µM | 11.2 µM | 4.32 µM | 5.83 µM | 7.02 µM | 9.5 µM | 14.3 µM | 15.8 µM | 23.1 µM
CCCCn1cc(C(=O)NCCN(CC)CC)c(=O)c2ccc(Cl)cc21.Cl | > 10000 µg/mL | 7.11 µM | 21 µM | 6.92 µM | 21.6 µM | 22.6 µM | 44.6 µM | 16.8 µM | 35.5 µM | 46.8 µM
